# Screening data: PubChem BioAssay, several laboratories
# Shown are actives, neighbours in structure and some others; about 2.1% of the full set was active somewhere.
# APJ ag – activates the human apelin receptor APJ. activation, % at 20 µM. AID 2520. P35414. CHO-K1 APJ PathHunter beta-arrestin, luminescence; 0% DMSO wells, 100% apelin. 330,000 compounds, 0.11% hits;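 active = activation more than six SD over the plate average, tested at 20 µM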;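 also: 0% = DMSO alone and 100% = apelin-13 at 10 nM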
#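 system = engineered CHO-K1 APJ arrestin reporter cells | input = 1000 cells per well | timing = overnight seeding, 90 min compound at 25 °C, 1 h detection | measured by = enzyme-fragment complementation luminescence | read-out = beta-arrestin recruitment to APJ as agonist activity, luminescent signal | control set = negative DMSO alone, positive Apelin-13 at 10 nM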
# CXCR6 inh – inhibitors of human CXCR6 receptor. O00574. CHO-K1 PathHunter CXCR6 beta-arrestin, luminescence. inhibition, % at 20 µM. 360,000 compounds, 0.36% hits. AID 602244; in the data active = inhibition above about 34%, passing the limit was not always enough;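 also: antagonist mode with CXCL16 agonist at 10 nM final; 0% = 10 nM CXCL16 with DMSO and 100% = unstimulated wells without agonist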
# HTR2A ag – activates the mouse 5-HT2A serotonin receptor; P35363; CHO-K1 mHTR2A beta-arrestin complementation, luminescence; percent of 30 µM serotonin response; activation, % at 7.6 µM; 360,000 compounds, 0.66% hits; AID 624169;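 active = activation above a run cutoff, the mean activation of all tested compounds plus 3 SD, cut at about 14% in these data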;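 also: 0% = plate median of compound wells and 100% = 30 µM serotonin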
# CCR6 antagonist – CCR6 (human) receptor antagonism; P51684; CHO-K1 CCR6 PathHunter beta-arrestin, luminescence, CCL20-stimulated; inhibition, % at 20 µM; 340,000 compounds, 0.49% hits; AID 493098;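 active = compounds whose inhibition of the agonist-driven luminescence signal at 20 µM reaches about 50%, limit read from the data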;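 also: cells stimulated with CCL20 at 14 nM final; plate controls were DMSO with CCL20 for no effect and DMSO without agonist for full effect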
# Target sequence (P51684 whole entry, looked up): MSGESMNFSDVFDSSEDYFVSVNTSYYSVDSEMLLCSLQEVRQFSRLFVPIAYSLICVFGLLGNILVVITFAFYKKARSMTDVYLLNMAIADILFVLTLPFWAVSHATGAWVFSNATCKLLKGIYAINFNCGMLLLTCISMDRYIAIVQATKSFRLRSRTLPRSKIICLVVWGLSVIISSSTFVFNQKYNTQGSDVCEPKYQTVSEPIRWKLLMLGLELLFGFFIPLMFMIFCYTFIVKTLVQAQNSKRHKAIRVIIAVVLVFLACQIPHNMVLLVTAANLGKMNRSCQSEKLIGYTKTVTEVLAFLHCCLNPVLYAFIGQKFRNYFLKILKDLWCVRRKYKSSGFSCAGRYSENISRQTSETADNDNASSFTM
# EBI2 antag – EBI2 (human) antagonism; 360,000 compounds, 0.81% hits; inhibition, % at 5 µM; AID 651636; EBI2 beta-arrestin recruitment, luminescence, 7a,25-OHC stimulated; in the data active = inhibition above about 38%;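 also: enzyme fragment complementation signal reports receptor beta-arrestin coupling in cells; 0% = agonist plus DMSO wells and 100% = wells without agonist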
# APJ antag – APJ receptor antagonism. AID 2521. 330,000 compounds, 0.32% hits. CHO-K1 APJ beta-arrestin complementation, luminescence. P35414. inhibition, % at 20 µM;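 active = inhibition above about 40% at 20 µM, limit read from the data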;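 also: cells challenged with 10 nM apelin-13 agonist together with compound; plate controls were apelin-13 plus DMSO wells for no effect and DMSO wells lacking apelin-13 for full effect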
# EBI2 antag conf – confirmation of human EBI2 receptor antagonists; EBI2 beta-arrestin luminescence, 7a,25-OHC antagonism; shares compounds with EBI2 antag; 2,400 compounds, 29% hits; AID 651997; inhibition, % at 5 µM;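 active = inhibition of at least 50%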
# EBI2 ag – EBI2 agonism counter-screen | shares compounds with EBI2 antag | EBI2-expressing cells, agonist mode, luminescence, 60 min; 0% vehicle, 100% 7α,25-dihydroxycholesterol control | activation, % at 5 µM | 2,400 tested, under 10 active | AID 652000;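 active = activation of at least 50%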
# bGal counter – inhibits E. coli beta-galactosidase, counter-screen for EBI2 antagonists | shares compounds with EBI2 antag | purified beta-galactosidase, luminescent Galacton Star, 15 min | inhibition, % at 5 µM | 2,400 compounds, 1% hits | AID 652176;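 active = replicate-average signal at least 3 plate SD below neutral wells, shown as high inhibition, flagging enzyme-inhibiting false positives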;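 also: 0% = DMSO wells with enzyme and 100% = wells lacking enzyme; higher means stronger loss of beta-gal luminescence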
# * = called active by the depositor; nt = not tested or not shown.
SMILES,APJ ag,CXCR6 inh,HTR2A ag,CCR6 antagonist,EBI2 antag,APJ antag,EBI2 antag conf,EBI2 ag,bGal counter
CCOC(=O)N1CCN(c2ncnc3c2[nH]c2ccc(F)cc23)CC1,8,-13,7,11,4,-7,nt,nt,nt
Oc1c(CN2CCN(c3ccccc3)CC2)cc(Br)c2cccnc12,nt,26,-10,25,18,nt,nt,nt,nt
COc1cc(NC(=O)c2c(F)c(F)c(F)c(F)c2F)c(OC)cc1Cl,0,-11,8,-13,9,-14,nt,nt,nt
Cc1ccc(C)c(S(=O)(=O)N2CCN(C(=O)CCNC(=O)c3ccc(Br)cc3)CC2)c1,-2,3,-7,6,75*,20,33,1,2
COc1cc(/C=C(/C#N)C(=O)Nc2ccc(C)cc2)ccc1Oc1nc(Cl)ncc1F,7,-4,-1,15,49*,-24,46,-1,-13
CCOC(=O)C(Oc1ccc2c(-c3ccc(OC)cc3)cc(=O)oc2c1C)c1ccccc1 (configuration not stated),-2,14,2,25,36*,14,32,-1,-20
O=C(c1cc(=O)c2ccccc2o1)N1CCN(c2ccccc2F)CC1,-4,2,-5,5,64*,6,33,0,-11
O=C(/C=C/c1ccc(Cl)cc1Cl)N1CCN(c2ccc([N+](=O)[O-])c(N3CCOCC3)c2)CC1,-4,4,0,18,61*,-7,15,1,7
CC(C)c1ccc(Nc2ncc3c(n2)CCN(C(=O)Nc2ccc(F)c(Cl)c2)C3)cc1,nt,-12,0,nt,52*,nt,20,1,3
COc1ccc(NC(=O)c2ccc(OC(=S)N(C)c3ccc(OC)cc3)cc2)cc1,6,-5,-1,6,86*,-11,74*,-2,-9
CCCc1nc(SCC(=O)NNC(=O)c2ccc(OC)cc2)c2ccccc2n1,0,-2,-6,8,77*,-5,45,0,-14
CCC(CO)N=CC1=C(O)CC(C)(C)CC1=O (configuration not stated),2,-14,0,17,2,-15,nt,nt,nt
Cc1ccc(-c2nn(-c3ccccc3)cc2C=C2C(=O)CC(C)(C)CC2=O)cc1,6,-14,0,-26,53*,-15,52*,2,10
CC1CCN(c2c(NCC3CCC(C(=O)NCCc4ccccc4)CC3)c(=O)c2=O)CC1 (configuration not stated),-5,-1,2,5,1,-5,nt,nt,nt
CCCN1CCC(C)(C(=O)Nc2ccccc2Oc2ccccc2)C1 (configuration not stated),nt,8,-6,nt,13,nt,nt,nt,nt
CC1CCc2c(sc(NC(=O)C(=O)NCc3ccco3)c2C#N)C1 (configuration not stated),3,0,-3,22,9,-6,nt,nt,nt
COc1cc(/C=C2\N=C(C)OC2=O)cc(OC)c1OC,-3,12,-1,17,-7,24,nt,nt,nt
O=C(Nc1nc2ccccc2[nH]1)c1ccccc1F,-3,-1,-3,20,1,10,nt,nt,nt
C=CCC1(CC=C)CCCN1C(=O)C1CCC(=O)N(CCc2ccccc2)C1 (configuration not stated),14,-2,3,10,46*,17,36,-1,-17
CCOC(=O)C1=C[C@@H](C(C)(C)C)N(S(=O)(=O)c2ccc(C)cc2)[C@H]1c1ccc(C#N)cc1,nt,6,2,nt,42*,nt,30,1,6
O=C(COc1ccc2ccccc2c1)N1CCN(C(=O)c2ccc([N+](=O)[O-])cc2)CC1,-1,-14,-2,-11,94*,-13,76*,-2,-2
Cc1ccc2oc(=O)n(CCCOc3ccccc3C)c2c1,-2,9,-4,8,44*,9,39,1,8
COc1ccccc1-c1ccc2c(c1)O[C@@H](CN(C)C(=O)Nc1cccc(F)c1)[C@H](C)CN([C@H](C)CO)S2(=O)=O,nt,-14,0,nt,44*,nt,2,2,2
Nc1nc(N)nc(-c2ccccn2)n1,0,15,-3,0,-5,-36,nt,nt,nt
CCOCCn1c(SCc2ccccc2)nc2c1c(=O)[nH]c(=O)n2C,-5,-2,1,1,7,10,nt,nt,nt
SMILES,APJ ag,CXCR6 inh,HTR2A ag,CCR6 antagonist,EBI2 antag,APJ antag,EBI2 antag conf,EBI2 ag,bGal counter
C[C@H](CO)N1C[C@H](C)[C@H](CN(C)S(=O)(=O)c2cccs2)Oc2ccc(NC(=O)Nc3ccc4c(c3)OCO4)cc2CC1=O,-1,-6,2,7,7,16,nt,nt,nt
O=C(/C=C/c1ccccc1)N1CCN(CCN2C(=O)c3cccc4cccc(c34)C2=O)CC1,-2,10,-5,19,92*,-1,84*,-1,5
O=C(c1cc2cc(F)ccc2[nH]1)N1CCC(Cc2ccccc2)CC1,-1,-4,-11,11,88*,9,63*,1,6
CCN(C[C@H]1N[C@@](Cc2ccccc2)(C(=O)OC)[C@H]2C(=O)N(C)C(=O)[C@@H]12)C(=O)Nc1ccc(F)cc1,-3,8,-4,-1,-1,6,nt,nt,nt
O=[N+]([O-])c1ccc(NC(=S)NCCc2ccccc2)cc1,-3,8,0,23,11,18,nt,nt,nt
COc1ccc(N2CCN(c3nc(-c4cccs4)nc4ccccc34)CC2)cc1,-2,-5,-2,12,63*,5,42,1,9
Cc1nc(N2CCCCC2)c2c(C)c(C(=O)Nc3cccc(C(F)(F)F)c3)sc2n1,4,-12,5,-33,53*,-1,25,2,6
COc1ccccc1C(=O)N1CCC(C(=O)c2ccc(F)cc2)CC1,-1,1,-2,-2,0,7,nt,nt,nt
CC(=O)C1=C(C)NC(=O)CC1c1ccc(Br)cc1 (configuration not stated),-1,-3,1,-9,-1,-1,nt,nt,nt
Cc1ccc(S(=O)(=O)N[C@H](C(=O)OCC(=O)N2N=C(c3ccc(Cl)cc3)CC2c2ccco2)C(C)C)cc1 (some centres not stated),-4,6,-2,-12,44*,2,53*,-1,-16
CCCOc1ccc(C(=O)Nc2ccc3c(c2)OCO3)cc1,-2,2,1,0,52*,0,20,-1,-8
COC(=O)c1ccccc1NC(=O)/C=C/c1ccco1,-9,0,2,0,-1,6,nt,nt,nt
